Experimental data reported in EPA's CvTdb concentration-time database.

Tests used:
Rat [1] = test: concentration in plasma after dosing; conditions: 5 min; dosed: Isoeugenol; 17 mg/kg; oral; Male; F344/N
Rat [2] = test: concentration in plasma after dosing; conditions: dosed: Isoeugenol, 70 mg/kg, oral, Male, F344/N
Rat [3] = test: concentration in plasma after dosing
Rat [4] = test: concentration in plasma after dosing; conditions: dosed: Tetralin, 20 mg/kg, iv, Female, Harlan Sprague Dawley
rat [5] = test: concentration in blood after dosing; conditions: male
human = test: concentration in blood after dosing; negative times count back from the end of exposure; conditions: dosed: methylethylketone, inhalation, duration: 4 hr, male
Method in brief: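 Data points giving concentration or amount against time came from published in vivo toxicokinetic studies and from two structured collections. PubMed searching, classifier screening and manual review located the studies. Most points were digitised from plot screenshots using WebPlotDigitizer, the rest were copied from tables, and all keep their reported units.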

C/C=C/c1ccc(O)c(OC)c1 [Isoeugenol]
Conditions	concentration in plasma [ng/mL]
Rat [1]	238

Rat [2]
Conditions	concentration in plasma [ng/mL]
2 min	74.6
6 h	84.5

concentration in plasma [ng/mL], Rat [3], dosed: Isoeugenol, oral, F344/N
Conditions	Female	Male
0.5 h, 17 mg/kg	155	87.8
0.5 h, 70 mg/kg	–	312
0.75 h, 17 mg/kg	73.5	73
1 h, 17 mg/kg	57.7	34.4
1.5 h, 17 mg/kg	–	26.5
1.5 h, 70 mg/kg	–	118
2 h, 17 mg/kg	27.7	–
2 min, 17 mg/kg	48.3	53.9
2 min, 70 mg/kg	–	1160
3 h, 17 mg/kg	48.1	–
3 h, 70 mg/kg	–	216
4 h, 17 mg/kg	35.3	37.5
5 h, 17 mg/kg	50.1	–
5 h, 70 mg/kg	–	199
5 min, 17 mg/kg	346	141
5 min, 70 mg/kg	–	683
6 h, 17 mg/kg	32.7	27.6
6 h, 70 mg/kg	–	150
8 h, 17 mg/kg	38.5	–
8 h, 70 mg/kg	–	362
10 min, 17 mg/kg	161	148
10 min, 70 mg/kg	–	499
20 min, 17 mg/kg	358	86.1
20 min, 70 mg/kg	–	672

c1ccc2c(c1)CCCC2 [Tetralin]
concentration in plasma [µg/g], Rat [3], dosed: Tetralin, iv
Conditions	F344	Harlan Sprague Dawley
0.25 h, 20 mg/kg, Female	–	9.76
0.2517 h, 2 mg/kg, Male	0.888	–
0.2533 h, 2 mg/kg, Male	–	0.449
0.5033 h, 20 mg/kg, Female	–	2.55
0.505 h, 2 mg/kg, Male	–	0.207
0.5067 h, 2 mg/kg, Male	0.254	–
0.75 h, 2 mg/kg, Male	0.107	0.0681
0.75 h, 20 mg/kg, Female	–	2.11
1 h, 2 mg/kg, Male	0.11	0.0492
1 h, 20 mg/kg, Female	–	2.1
2 h, 2 mg/kg, Male	0.0262	0.0157
2 h, 20 mg/kg, Female	–	0.596
4 h, 2 mg/kg, Male	0.0114	0.0103
4 h, 20 mg/kg, Female	–	0.2
4 h, 20 mg/kg, Male	0.158	–
6 h, 2 mg/kg, Male	0.00667	0.00504
6.017 h, 20 mg/kg, Female	–	0.105
8 h, 2 mg/kg, Male	0.00488	0.00316
8 h, 20 mg/kg, Female	–	0.0424
12 h, 2 mg/kg, Male	0.00332	0.00151
12 h, 20 mg/kg, Female	–	0.0371
24 h, 2 mg/kg, Male	0.00081	–
24 h, 20 mg/kg, Female	–	0.00866
301 s, 20 mg/kg, Male	21	–
303 s, 20 mg/kg, Female	–	23.1
307 s, 2 mg/kg, Male	–	1.68
322 s, 2 mg/kg, Male	1.64	–

Rat [4]
Conditions	concentration in plasma [µg/g]
0.75 h	2.18
12 h	0.0369

[3H][3H] [[3]H]
rat [5], dosed: benzo[a]pyrene, Sprague Dawley
Conditions	concentration in blood [nM]
0 h, 1.70 nmol, iv	37.2
0 h, 3.20 nmol, oral	0.288
0 h, 4 nmol, oral	0.112
0.1116 h, 1.70 nmol, iv	12
0.1125 h, 1.70 nmol, iv	18.1
0.1153 h, 1.70 nmol, iv	8.27
0.1252 h, 1.70 nmol, iv	3.03
0.1473 h, 1.70 nmol, iv	12.7
0.1638 h, 4 nmol, oral	0.0356
0.1807 h, 4 nmol, oral	0.233
0.182 h, 1.70 nmol, iv	8.84
0.2047 h, 3.20 nmol, oral	0.443
0.3049 h, 1.70 nmol, iv	3.66
0.3458 h, 1.70 nmol, iv	3.2
0.4131 h, 3.20 nmol, oral	0.622
0.4184 h, 4 nmol, oral	0.364
0.4356 h, 4 nmol, oral	0.0332
0.443 h, 3.20 nmol, oral	0.188
0.6282 h, 4 nmol, oral	0.444
0.6407 h, 1.70 nmol, iv	2.67
0.6517 h, 3.20 nmol, oral	0.22
0.6678 h, 4 nmol, oral	0.0641
0.6836 h, 3.20 nmol, oral	0.741
0.6859 h, 1.70 nmol, iv	1.6
0.8687 h, 4 nmol, oral	0.516
0.9146 h, 1.70 nmol, iv	2.27
0.9355 h, 1.70 nmol, iv	0.81
0.9369 h, 4 nmol, oral	0.0732
0.9512 h, 3.20 nmol, oral	0.245
0.9543 h, 3.20 nmol, oral	0.873
1.04 h, 3.20 nmol, oral	0.279
1.135 h, 3.20 nmol, oral	0.947
1.371 h, 1.70 nmol, iv	1.8
1.4 h, 3.20 nmol, oral	0.297
1.416 h, 1.70 nmol, iv	0.882
1.435 h, 3.20 nmol, oral	1.17
1.639 h, 3.20 nmol, oral	0.347
1.858 h, 1.70 nmol, iv	1.32
1.88 h, 1.70 nmol, iv	0.331
1.886 h, 4 nmol, oral	0.208
1.95 h, 3.20 nmol, oral	1.17
2.33 h, 3.20 nmol, oral	0.383
2.464 h, 3.20 nmol, oral	1.19
2.498 h, 4 nmol, oral	0.817
3.067 h, 3.20 nmol, oral	1.37
3.756 h, 3.20 nmol, oral	0.16
3.763 h, 4 nmol, oral	0.0925
3.824 h, 1.70 nmol, iv	1.31
3.841 h, 1.70 nmol, iv	0.238
4.13 h, 4 nmol, oral	0.9
4.75 h, 3.20 nmol, oral	0.144
4.761 h, 3.20 nmol, oral	1.39
5.695 h, 4 nmol, oral	0.059
5.72 h, 3.20 nmol, oral	0.0876
5.758 h, 3.20 nmol, oral	1.58
5.767 h, 1.70 nmol, iv	0.231
5.852 h, 1.70 nmol, iv	1.2
7.678 h, 3.20 nmol, oral	0.0754
7.696 h, 3.20 nmol, oral	1.38
8.636 h, 1.70 nmol, iv	1.06
8.719 h, 1.70 nmol, iv	0.195
9.661 h, 3.20 nmol, oral	1.58
9.666 h, 3.20 nmol, oral	0.0665
11.66 h, 4 nmol, oral	0.971
11.69 h, 3.20 nmol, oral	1.46
11.71 h, 3.20 nmol, oral	0.0645
11.72 h, 4 nmol, oral	0.0461
12.06 h, 1.70 nmol, iv	0.983
23.76 h, 4 nmol, oral	0.0211
23.79 h, 3.20 nmol, oral	0.0341
23.82 h, 3.20 nmol, oral	1.25
23.82 h, 4 nmol, oral	0.858
28.68 h, 1.70 nmol, iv	0.0889
29.09 h, 1.70 nmol, iv	0.82
31.89 h, 3.20 nmol, oral	0.0299
153 s, 1.70 nmol, iv	38.5
172 s, 1.70 nmol, iv	16.8
225 s, 4 nmol, oral	0.176
238 s, 3.20 nmol, oral	0.0632
265 s, 1.70 nmol, iv	26.5
278 s, 1.70 nmol, iv	26.9
297 s, 3.20 nmol, oral	0.492
321 s, 3.20 nmol, oral	0.107
331 s, 4 nmol, oral	0.194

CCC(C)=O [methylethylketone]
human
Conditions	concentration in blood [nM]
0.1373 h, 400 ppm	216000
0.1381 h, 200 ppm	70400
0.1632 h, 25 ppm	2960
0.1664 h, 25 ppm	3300
0.3028 h, 200 ppm	74400
0.3068 h, 400 ppm	201000
0.3094 h, 200 ppm	54500
0.3251 h, 25 ppm	2530
0.3266 h, 25 ppm	2690
0.4719 h, 200 ppm	65300
0.4774 h, 25 ppm	2090
0.4845 h, 200 ppm	49100
0.4885 h, 25 ppm	2260
0.9614 h, 200 ppm	40100
0.9652 h, 200 ppm	50500
0.9754 h, 400 ppm	150000
0.9842 h, 25 ppm	1520
0.985 h, 25 ppm	1610
1.481 h, 200 ppm	44700
1.482 h, 200 ppm	22900
1.484 h, 400 ppm	121000
1.968 h, 200 ppm	25400
1.969 h, 200 ppm	17200
1.978 h, 400 ppm	115000
1.982 h, 25 ppm	771
1.983 h, 25 ppm	828
2.965 h, 200 ppm	24300
2.966 h, 200 ppm	14600
2.966 h, 400 ppm	98400
2.996 h, 25 ppm	635
3 h, 25 ppm	521
3.971 h, 200 ppm	9240
3.974 h, 200 ppm	5930
4.006 h, 25 ppm	630
4.01 h, 25 ppm	532
4.323 h, 400 ppm	48000
4.987 h, 400 ppm	33200
5.414 h, 200 ppm	3680
5.418 h, 200 ppm	2750
7.74 h, 200 ppm	1750
28 min, 400 ppm	171000

human, during exposure
Conditions	concentration in blood [nM]
-122 s, 25 ppm	4680
-83 s, 200 ppm	100000
-69 s, 25 ppm	4740
-46 s, 400 ppm	230000
-3.994 h, 25 ppm	180
-3.993 h, 25 ppm	263
-3.835 h, 25 ppm	1850
-3.83 h, 400 ppm	47800
-3.827 h, 25 ppm	2220
-3.739 h, 200 ppm	24100
-3.681 h, 25 ppm	2140
-3.67 h, 25 ppm	2790
-3.661 h, 400 ppm	68300
-3.508 h, 25 ppm	2380
-3.505 h, 25 ppm	2710
-3.477 h, 400 ppm	80000
-3.248 h, 200 ppm	54200
-3.243 h, 200 ppm	41800
-2.997 h, 25 ppm	3290
-2.993 h, 25 ppm	2680
-2.992 h, 400 ppm	112000
-2.506 h, 200 ppm	55000
-2.505 h, 200 ppm	58500
-2.503 h, 400 ppm	162000
-2.017 h, 25 ppm	3040
-2.012 h, 25 ppm	3560
-1.994 h, 400 ppm	177000
-1.527 h, 200 ppm	81500
-1.508 h, 200 ppm	69500
-1.022 h, 25 ppm	4440
-1.012 h, 25 ppm	4010
-1.006 h, 400 ppm	215000
-1 min, 200 ppm	93000
-0.7876 h, 200 ppm	88300
-0.7835 h, 200 ppm	86700

C=Cc1ccccc1 [styrene]
rat [5], dosed: styrene, 3000 ppm, dermal, duration: 4 hr, F344
Conditions	concentration in blood [ng/mL]
0.5 h	1480
1 h	2090
2 h	4160
3 h	6070
4 h	7610
